Assay results as given in ChEMBL document CHEMBL1126715, “Synthesis and tissue distribution of (m-[125I]iodobenzyl)trozamicol ([125I]MIBT): potential radioligand for mapping central cholinergic innervation” (J Med Chem, 1993).

Tests used:
[1] = organism: Rattus norvegicus; assay: Tissue distribution in rat spleen after 60 minutes (n=3); assay type: ADME, organism-based; conditions: in vivo, 1 h
Procedure, shortened: (§1)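 Male Wistar rats (200-350 g) under ether anesthesia; radiotracer (3-5 μCi in 0.1 mL 50% aqueous ethanol) given iv. At 5, 30, 60 and 180 min, blood was drawn by cardiac puncture and animals were killed by cardiectomy. Organs were weighed and γ-counted against a 1:100 dilution of the injected dose. Results are given as % injected dose/g tissue; ratios are taken between tissue levels.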

[2] = organism: Rattus norvegicus; assay: Tissue distribution in rat kidney after 30 minutes (n=3); assay type: ADME, organism-based; conditions: in vivo, 0.5 h; procedure, shortened: as §1
[3] = organism: Rattus norvegicus; assay: Ratio of tissue distribution between rat heart and blood after 5 min; assay type: ADME, organism-based; conditions: other tissue, 5 min; procedure, shortened: as §1
[4] = organism: Rattus norvegicus; assay: Tissue distribution in rat brain after 5 minutes (n=3); assay type: ADME, organism-based; conditions: in vivo; procedure, shortened: as §1
[5] = organism: Rattus norvegicus; assay: Tissue distribution in rat liver after 60 minutes (n=3); assay type: ADME, organism-based; conditions: in vivo, 1 h; procedure, shortened: as §1
[6] = organism: Rattus norvegicus; assay: Tissue distribution in rat lung after 60 minutes (n=3); assay type: ADME, organism-based; conditions: in vivo, 1 h; procedure, shortened: as §1
[7] = organism: Rattus norvegicus; assay: Tissue distribution in rat liver after 30 minutes (n=3); assay type: ADME, organism-based; conditions: in vivo, 0.5 h; procedure, shortened: as §1
[8] = organism: Rattus norvegicus; assay: Effect of vesamicol on the accumulation in rat lung in group 1 (n=3); assay type: ADME, organism-based; conditions: in vivo
Procedure, shortened: (§2)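 Male Wistar rats (n = 4/group) given iv vehicle (100 μL 50% aqueous EtOH) or dl-vesamicol (1.01 μmol/kg); 15 min later iv radiotracer (2.0 μCi in 100 μL 50% aqueous EtOH); killed 30 min post-tracer. Blood by cardiac puncture, organs weighed and γ-counted vs 1:100 injected-dose dilution; % dose/g tissue (range); tissue/blood ratios.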

[9] = organism: Rattus norvegicus; assay: Tissue distribution in rat muscle after 30 minutes (n=3); assay type: ADME, organism-based; conditions: in vivo, 0.5 h
Procedure, shortened: (§3)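 Male Wistar rats (200-350 g) under ether, iv [125I]tracer (3-5 μCi in 0.1 mL 50% aqueous EtOH). At 5, 30, 60 or 180 min, blood taken by cardiac puncture and the rat killed by cardiectomy. Organs weighed and γ-counted against 1:100 dilutions of the injected dose; results in % injected dose/g, with range.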

[10] = organism: Rattus norvegicus; assay: Tissue distribution in rat lung after 180 minutes (n=3); assay type: ADME, organism-based; conditions: in vivo, 3 h; procedure, shortened: as §3
[11] = organism: Rattus norvegicus; assay: Effect of vesamicol on the accumulation in rat gonads in group 1 (n=3); assay type: ADME, organism-based; conditions: in vivo
[12] = organism: Rattus norvegicus; assay: Effect of vesamicol on the accumulation in rat gonads in group 2 (n=3); assay type: ADME, organism-based; conditions: in vivo; procedure, shortened: as §2
[13] = organism: Rattus norvegicus; assay: Tissue distribution in rat kidney after 180 minutes (n=3); assay type: ADME, organism-based; conditions: in vivo, 3 h; procedure, shortened: as §1
[14] = organism: Rattus norvegicus; assay: Effect of vesamicol on the accumulation in rat kidney in group 2 (n=3); assay type: ADME, organism-based; conditions: in vivo
[15] = organism: Rattus norvegicus; assay: Effect of vesamicol on the accumulation in rat brain in group 2 (n=3); assay type: ADME, organism-based; conditions: in vivo
[16] = organism: Rattus norvegicus; assay: Effect of vesamicol on the accumulation in rat brain in group 1 (n=3); assay type: ADME, organism-based; conditions: in vivo; procedure, shortened: as §2
[17] = organism: Rattus norvegicus; assay: Ratio of tissue distribution between rat heart and blood after 60 min; assay type: ADME, organism-based; conditions: other tissue, 1 h; procedure, shortened: as §1
[18] = organism: Rattus norvegicus; assay: Tissue distribution in rat blood after 180 minutes (n=3); assay type: ADME, organism-based; conditions: in vivo, 3 h; procedure, shortened: as §1
[19] = organism: Rattus norvegicus; assay: Effect of vesamicol on the accumulation in rat muscle in group 2 (n=3); assay type: ADME, organism-based, Muscle tissue; conditions: in vivo; procedure, shortened: as §2
[20] = organism: Rattus norvegicus; assay: Effect of vesamicol on the accumulation in rat heart in group 1 […]; assay type: ADME, organism-based; conditions: in vivo; procedure, shortened: as §2
[21] = organism: Rattus norvegicus; assay: Effect of vesamicol on the accumulation in rat thyroid in group 2 (n=3); assay type: ADME, organism-based, Thyroid gland; conditions: in vivo; procedure, shortened: as §2
[22] = organism: Rattus norvegicus; assay: Tissue distribution in rat gonads after 180 minutes (n=3); assay type: ADME, organism-based, Gonad; conditions: in vivo, 3 h; procedure, shortened: as §1
[23] = organism: Rattus norvegicus; assay: Effect of vesamicol on the accumulation in rat spleen in group 1 (n=3); assay type: ADME, organism-based; conditions: in vivo; procedure, shortened: as §2
[24] = organism: Rattus norvegicus; assay: Effect of vesamicol on the accumulation in rat muscle in group 1 (n=3); assay type: ADME, organism-based, Muscle tissue; conditions: in vivo; procedure, shortened: as §2
[25] = organism: Rattus norvegicus; assay: Tissue distribution in rat blood after 30 minutes (n=3); assay type: ADME, organism-based; conditions: in vivo, 0.5 h; procedure, shortened: as §1
[26] = organism: Rattus norvegicus; assay: Tissue distribution in rat muscle after 180 minutes (n=3); assay type: ADME, organism-based; conditions: in vivo, 3 h; procedure, shortened: as §1
[27] = Ratio of effect of vesamicol on the accumulation between rat brain and blood in group 2; assay type: ADME, organism-based; procedure, shortened: as §2
[28] = Ratio of effect of vesamicol on the accumulation between rat heart and blood in group 1; assay type: ADME, organism-based; procedure, shortened: as §2
[29] = organism: Rattus norvegicus; assay: Tissue distribution in rat brain after 180 minutes (n=3); assay type: ADME, organism-based; conditions: in vivo, 3 h; procedure, shortened: as §3
[30] = organism: Rattus norvegicus; assay: Tissue distribution in rat spleen after 30 minutes (n=3); assay type: ADME, organism-based; conditions: in vivo, 0.5 h; procedure, shortened: as §1
[31] = organism: Rattus norvegicus; assay: Effect of vesamicol on the accumulation in rat liver in group 2 (n=3); assay type: ADME, organism-based; conditions: in vivo
[32] = organism: Rattus norvegicus; assay: Tissue distribution in rat thyroid after 180 minutes (n=3); assay type: ADME, organism-based, Thyroid gland; conditions: in vivo, 3 h; procedure, shortened: as §1
[33] = organism: Rattus norvegicus; assay: Tissue distribution in rat spleen after 180 minutes (n=3); assay type: ADME, organism-based; conditions: in vivo, 3 h; procedure, shortened: as §1
[34] = organism: Rattus norvegicus; assay: Tissue distribution in rat brain after 60 minutes (n=3); assay type: ADME, organism-based; conditions: in vivo, 1 h; procedure, shortened: as §1
[35] = organism: Rattus norvegicus; assay: Effect of vesamicol on the accumulation in rat lung in group 2 (n=3); assay type: ADME, organism-based; conditions: in vivo

With O[C@@H]1CCN(Cc2cccc([125I])c2)C[C@H]1N1CCC(c2ccccc2)CC1 (stereo in doubt; (-)) the Dose/g [1] was 1.17%, the Dose/g [2] was 3.53% and the Ratio [3] was 6.07. It also gave a Dose/g [4] of 0.92%, a Dose/g [5] of 2.63% and a Dose/g [6] of 2.41%. The Dose/g [7] was 2.35%, the Dose/g [8] was 2.36% and the Dose/g [9] was 0.3%. For the same compound, the Dose/g [10] was 2.01%, the Dose/g [11] was 0.15% and the Dose/g [12] was 0.16%. For the same compound, the Dose/g [13] was 3.27%, the Dose/g [14] was 1.13% and the Dose/g [15] was 0.34%. For the same compound, the Dose/g [16] was 0.68%, the Ratio [17] was 5.97 and the Dose/g [18] was 0.1%. The Dose/g [19] was 0.16%, the Dose/g [20] was 0.59% and the Dose/g [21] was 4.56%. For the same compound, the Dose/g [22] was 0.2%, the Dose/g [23] was 1.05% and the Dose/g [24] was 0.18%. The Dose/g [25] was 0.11%, the Dose/g [26] was 0.27% and the Kp [27] was 5.59. It also gave a Kp [28] of 2.75, a Dose/g [29] of 0.92% and a Dose/g [30] of 1.24%. The Dose/g [31] was 1.89%, the Dose/g [32] was 11.55% and the Dose/g [33] was 1.28%. It also gave a Dose/g [34] of 0.83% and a Dose/g [35] of 1.59%.
